Measurements reported in ChEMBL document CHEMBL1125502, “Structural requirements for neuropeptide Y18-36-evoked hypotension: a systematic study” (1992).
Where a SMILES comes first, the peptide text is derived from it.

Test system: Rattus norvegicus
Test: Plasma histamine level of the peptide after intra arterial administration at time 5 min in rats
Type: functional, organism-based

For CC[C@H](C)[C@H](NC(=O)[C@H](Cc1ccc(O)cc1)NC(=O)[C@H](Cc1c[nH]cn1)NC(=O)[C@H](CCCN=C(N)N)NC(=O)[C@H](CC(C)C)NC(=O)[C@H](C)NC(=O)[C@H](CO)NC(=O)[C@H](Cc1ccc(O)cc1)NC(=O)[C@H](Cc1ccc(O)cc1)NC(=O)[C@H](CCCN=C(N)N)NC(=O)[C@H](C)NC(C)=O)C(=O)N[C@@H](CC(N)=O)C(=O)N[C@@H](CC(C)C)C(=O)N[C@H](C(=O)N[C@H](C(=O)N[C@@H](CCCN=C(N)N)C(=O)N[C@@H](CCC(N)=O)C(=O)N[C@@H](CCCN=C(N)N)C(=O)N[C@@H](Cc1ccc(O)cc1)C(N)=O)[C@@H](C)O)[C@@H](C)CC, the Plasma histamine was 31.1 ng/mL.

Test system: Rattus norvegicus
Test: Change in mean arterial pressure measured 5 min after intra arterial administration at 0.4 mg/kg to male rats.
Type: functional, Artery
Set-up: unit not given here
How it was run: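 Conscious, freely moving male Sprague-Dawley rats (240–280 g) with arterial catheters; peptide in saline given IA as a 100-µL bolus (100 µg). MAP recorded by pressure transducer, calculated as [[…] + diastolic]. Baseline set by saline vehicle injection before dosing; change read 5 min post-dose relative to pre-dose control. Mean ± SEM, n ≥ 3.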

First: CC[C@H](C)[C@H](NC(=O)[C@H](Cc1ccc(O)cc1)NC(=O)[C@H](Cc1c[nH]cn1)NC(=O)[C@H](CCCN=C(N)N)NC(=O)[C@H](CC(C)C)NC(=O)[C@H](C)NC(=O)[C@H](CO)NC(=O)[C@H](Cc1ccc(O)cc1)NC(=O)[C@H](Cc1ccc(O)cc1)NC(=O)[C@H](CCCN=C(N)N)NC(=O)[C@H](C)N)C(=O)N[C@@H](CC(N)=O)C(=O)N[C@@H](CC(C)C)C(=O)N[C@H](C(=O)N[C@H](C(=O)N[C@@H](CCCN=C(N)N)C(=O)N[C@@H](CCC(N)=O)C(=O)N[C@@H](CCCN=C(N)N)C(=O)N[C@@H](Cc1ccc(O)cc1)C(=O)N[C@@H](Cc1ccc(O)cc1)C(=O)O)[C@@H](C)O)[C@@H](C)CC
Second: CC[C@H](C)[C@H](NC(=O)[C@H](Cc1ccc(O)cc1)NC(=O)[C@H](Cc1c[nH]cn1)NC(=O)[C@H](CCCN=C(N)N)NC(=O)[C@H](CC(C)C)NC(=O)[C@H](C)NC(=O)[C@H](CO)NC(=O)[C@H](Cc1ccc(O)cc1)NC(=O)[C@H](Cc1ccc(O)cc1)NC(=O)[C@H](CCCN=C(N)N)NC(=O)[C@H](C)N)C(=O)N[C@@H](CC(N)=O)C(=O)N[C@@H](CC(C)C)C(=O)N[C@H](C(=O)N[C@H](C(=O)N[C@@H](CCCN=C(N)N)C(=O)N[C@@H](CCC(N)=O)C(=O)N[C@@H](CCCN=C(N)N)C(=O)N[C@@H](Cc1ccc(O)cc1)C(=O)O)[C@@H](C)O)[C@@H](C)CC
The “Delta MAP” value of the first is lower: -8.35 for the first, -4.75 for the second.

Compared with CC[C@H](C)[C@H](NC(=O)[C@H](Cc1ccc(O)cc1)NC(=O)[C@H](Cc1c[nH]cn1)NC(=O)[C@H](CCCN=C(N)N)NC(=O)[C@H](CC(C)C)NC(=O)[C@H](C)NC(=O)[C@H](CO)NC(=O)[C@H](Cc1ccc(O)cc1)NC(=O)[C@H](Cc1ccc(O)cc1)NC(=O)[C@H](CCCN=C(N)N)NC(=O)[C@H](C)NC(C)=O)C(=O)N[C@@H](CC(N)=O)C(=O)N[C@@H](CC(C)C)C(=O)N[C@H](C(=O)N[C@H](C(=O)N[C@@H](CCCN=C(N)N)C(=O)N[C@@H](CCC(N)=O)C(=O)N[C@@H](CCCN=C(N)N)C(=O)N[C@@H](Cc1ccc(O)cc1)C(N)=O)[C@@H](C)O)[C@@H](C)CC, CC[C@H](C)[C@H](NC(=O)[C@H](Cc1ccccc1)NC(=O)[C@H](Cc1c[nH]cn1)NC(=O)[C@H](CCCN=C(N)N)NC(=O)[C@H](CC(C)C)NC(=O)[C@H](C)NC(=O)[C@H](CO)NC(=O)[C@H](Cc1ccc(O)cc1)NC(=O)[C@H](Cc1ccc(O)cc1)NC(=O)[C@H](CCCN=C(N)N)NC(=O)[C@H](C)N)C(=O)N[C@@H](CC(N)=O)C(=O)N[C@@H](CC(C)C)C(=O)N[C@H](C(=O)N[C@H](C(=O)N[C@@H](CCCN=C(N)N)C(=O)N[C@@H](CCC(N)=O)C(=O)N[C@@H](CCCN=C(N)N)C(=O)N[C@@H](Cc1ccccc1)C(N)=O)[C@@H](C)O)[C@@H](C)CC (H-ARYYSALRHFINLITRQRF-NH2) is lower in “Delta MAP” value: 12 for the first, -6 for the second.

Going from CC[C@H](C)[C@H](NC(=O)[C@H](Cc1ccccc1)NC(=O)[C@H](Cc1c[nH]cn1)NC(=O)[C@H](CCCN=C(N)N)NC(=O)[C@H](CC(C)C)NC(=O)[C@H](C)NC(=O)[C@H](CO)NC(=O)[C@H](Cc1ccccc1)NC(=O)[C@H](Cc1ccccc1)NC(=O)[C@H](CCCN=C(N)N)NC(=O)[C@H](C)N)C(=O)N[C@@H](CC(N)=O)C(=O)N[C@@H](CC(C)C)C(=O)N[C@H](C(=O)N[C@H](C(=O)N[C@@H](CCCN=C(N)N)C(=O)N[C@@H](CCC(N)=O)C(=O)N[C@@H](CCCN=C(N)N)C(=O)N[C@@H](Cc1ccccc1)C(N)=O)[C@@H](C)O)[C@@H](C)CC (H-ARFFSALRHFINLITRQRF-NH2) to CC[C@H](C)[C@H](NC(=O)[C@H](Cc1ccccc1)NC(=O)[C@H](Cc1c[nH]cn1)NC(=O)[C@H](CCCN=C(N)N)NC(=O)[C@H](CC(C)C)NC(=O)[C@H](C)NC(=O)[C@H](CO)NC(=O)[C@H](Cc1ccc(O)cc1)NC(=O)[C@H](Cc1ccccc1)NC(=O)[C@H](CCCN=C(N)N)NC(=O)[C@H](C)N)C(=O)N[C@@H](CC(N)=O)C(=O)N[C@@H](CC(C)C)C(=O)N[C@H](C(=O)N[C@H](C(=O)N[C@@H](CCCN=C(N)N)C(=O)N[C@@H](CCC(N)=O)C(=O)N[C@@H](CCCN=C(N)N)C(=O)N[C@@H](Cc1ccccc1)C(N)=O)[C@@H](C)O)[C@@H](C)CC (H-ARFYSALRHFINLITRQRF-NH2), the “Delta MAP” value falls from 12.33 to 3.

Going from CC[C@H](C)[C@H](NC(=O)[C@H](Cc1ccccc1)NC(=O)[C@H](Cc1c[nH]cn1)NC(=O)[C@H](CCCN=C(N)N)NC(=O)[C@H](CC(C)C)NC(=O)[C@H](C)NC(=O)[C@H](CO)NC(=O)[C@H](Cc1ccccc1)NC(=O)[C@H](Cc1ccc(O)cc1)NC(=O)[C@H](CCCN=C(N)N)NC(=O)[C@H](C)N)C(=O)N[C@@H](CC(N)=O)C(=O)N[C@@H](CC(C)C)C(=O)N[C@H](C(=O)N[C@H](C(=O)N[C@@H](CCCN=C(N)N)C(=O)N[C@@H](CCC(N)=O)C(=O)N[C@@H](CCCN=C(N)N)C(=O)N[C@@H](Cc1ccccc1)C(N)=O)[C@@H](C)O)[C@@H](C)CC (H-ARYFSALRHFINLITRQRF-NH2) to CC[C@H](C)[C@H](NC(=O)[C@H](Cc1ccc(O)cc1)NC(=O)[C@H](Cc1c[nH]cn1)NC(=O)[C@H](CCCN=C(N)N)NC(=O)[C@H](CC(C)C)NC(=O)[C@H](C)NC(=O)[C@H](CO)NC(=O)[C@H](Cc1ccc(O)cc1)NC(=O)[C@H](Cc1ccc(O)cc1)NC(=O)[C@H](CCCN=C(N)N)NC(=O)[C@H](C)N)C(=O)N[C@@H](CC(N)=O)C(=O)N[C@@H](CC(C)C)C(=O)N[C@H](C(=O)N[C@H](C(N)=O)[C@@H](C)O)[C@@H](C)CC (H-ARYYSALRHYINLIT-NH2), the “Delta MAP” value falls from 7.66 to 0.

First: CC(C)C[C@H](NC(=O)[C@H](C)NC(=O)[C@H](CO)NC(=O)[C@H](Cc1ccc(O)cc1)NC(=O)[C@H](Cc1ccc(O)cc1)NC(=O)[C@H](CCCN=C(N)N)NC(=O)[C@H](C)N)C(N)=O (H-ARYYSAL-NH2)
Second: CC(C)C[C@H](NC(=O)[C@H](C)NC(=O)[C@H](CO)NC(=O)[C@H](Cc1ccc(O)cc1)NC(=O)[C@H](Cc1ccc(O)cc1)NC(=O)[C@H](CCCN=C(N)N)NC(=O)[C@H](C)N)C(=O)N[C@@H](CCCN=C(N)N)C(N)=O (H-ARYYSALR-NH2)
The “Delta MAP” value of the first is lower: 3.33 for the first, 4.67 for the second.

In the case of CC(C)C[C@H](NC(=O)[C@H](C)NC(=O)[C@H](CO)NC(=O)[C@H](Cc1ccc(O)cc1)NC(=O)[C@H](Cc1ccc(O)cc1)NC(=O)[C@H](CCCN=C(N)N)NC(=O)[C@H](C)N)C(=O)N[C@@H](CCCN=C(N)N)C(=O)N[C@@H](Cc1c[nH]cn1)C(=O)N[C@@H](Cc1ccc(O)cc1)C(N)=O (H-ARYYSALRHY-NH2), the “Delta MAP” value is reported as -12.

Test system: Rattus norvegicus
Test: Plasma histamine level of the peptide after intra arterial administration at time 0 min in rats
Type: functional, organism-based

Work on CC[C@H](C)[C@H](NC(=O)[C@H](Cc1ccc(O)cc1)NC(=O)[C@H](Cc1c[nH]cn1)NC(=O)[C@H](CCCN=C(N)N)NC(=O)[C@H](CC(C)C)NC(=O)[C@H](C)NC(=O)[C@H](CO)NC(=O)[C@H](Cc1ccc(O)cc1)NC(=O)[C@H](Cc1ccc(O)cc1)NC(=O)[C@H](CCCN=C(N)N)NC(=O)[C@H](C)NC(C)=O)C(=O)N[C@@H](CC(N)=O)C(=O)N[C@@H](CC(C)C)C(=O)N[C@H](C(=O)N[C@H](C(=O)N[C@@H](CCCN=C(N)N)C(=O)N[C@@H](CCC(N)=O)C(=O)N[C@@H](CCCN=C(N)N)C(=O)N[C@@H](Cc1ccc(O)cc1)C(N)=O)[C@@H](C)O)[C@@H](C)CC yielded a Plasma histamine of 16 ng/mL.
